These results are taken from ChEMBL document CHEMBL2163246 (J Nat Prod, 2012).

One assay relates to MDA-MB-231. Nature of the assay: Cytotoxicity against human MDA-MB-231 cells after 72 hrs by MTS assay. In kind it is functional, cell-based. As to conditions: MDA-MB-231, 72 h. Summed up: (§1)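 Cells plated at 4 × 10³ cells/well, left overnight, then exposed to increasing concentrations (0.064–40 μM) diluted from DMSO solution into culture medium. After 72 h, MTS/PMS reagent added; absorbance read at 490 nm. Viability = (OD_treat − OD_blank)/(OD_control − OD_blank) × 100%, mean of triplicate wells; DMSO + medium untreated cells as control.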
For orientation: Tetrazolium assays rely on reduction of a dye to a coloured formazan, in cell work by metabolically active cells.

Assay [1] concerns KB. Nature of the assay: Cytotoxicity against human KB cells after 72 hrs by MTS assay. It is filed as functional, cell-based. In outline:
as §1

A short description of assay [2]: Cytotoxicity against mouse EAC cells. In kind it is functional. The following applies: Ehrlich.
For a further assay, the system named is Pseudomonas aeruginosa. As to the kind of experiment: Antimicrobial activity against Pseudomonas aeruginosa. It is filed as functional.
Assay [3] relates to KB. As to the kind of experiment: Cytotoxicity against human KB cells. In kind it is functional, cell-based.
The nature of assay [4]: Cytotoxicity against mouse DLA cells. It is filed as functional.
A further assay relates to Jurkat. As to the kind of experiment: Cytotoxicity against human Jurkat T cells after 72 hrs by MTS assay. In kind it is functional, cell-based. Summed up: as §1
A further assay concerns MOLT-4. Nature of the assay: Cytotoxicity against human MOLT4 cells after 72 hrs by MTS assay. In kind it is functional, cell-based. As to conditions: MOLT-4, 72 h. In outline:
as §1

In another assay the test system is Candida albicans. As to the kind of experiment: Antimicrobial activity against Candida albicans. In kind it is functional.
A further assay deals with Escherichia coli. Nature of the assay: Antimicrobial activity against Escherichia coli. It is filed as functional.

Structures are written as SMILES. pIC50: −log10 of the molar value. Values after ≈ are worked out from the molar mass of the structure shown. Where a SMILES comes first, the peptide text is derived from it.

The term pIC50 denotes −log10 of the IC50, conventionally taken in molar units. A low value points to a high IC50. `CC(C)C[C@@H]1NC(=O)CNC(=O)[C@H](Cc2ccccc2)NC(=O)[C@H](Cc2ccc(O)cc2)NC(=O)[C@H](C)NC(=O)CNC1=O` (HELM PEPTIDE1{A.Y.F.G.L.G}$PEPTIDE1,PEPTIDE1,1:R1-6:R2$$$V2.0): the pIC50 with MDA-MB-231 and in the assay on KB [1] was under 5.00 in each case.
With `CC(C)C[C@@H]1NC(=O)[C@H](C)NC(=O)[C@H](Cc2ccccc2)NC(=O)[C@H](Cc2ccc(O)cc2)NC(=O)[C@@H]2CCCN2C(=O)CNC1=O` (HELM PEPTIDE1{A.L.G.P.Y.F}$PEPTIDE1,PEPTIDE1,1:R1-6:R2$$$V2.0), the pIC50 in the assay with MDA-MB-231 and with KB [1] was 5.11 each time.
Regarding `CC(C)C[C@@H]1NC(=O)CNC(=O)[C@H](Cc2ccccc2)NC(=O)[C@H](C)NC(=O)[C@@H]2CCCN2C(=O)CNC1=O` (HELM PEPTIDE1{A.F.G.L.G.P}$PEPTIDE1,PEPTIDE1,1:R1-6:R2$$$V2.0), the pIC50 in the assay on MDA-MB-231 and with KB [1] was under 5.00 throughout.
With `CC(C)C[C@@H]1NC(=O)CNC(=O)[C@H](Cc2ccccc2)NC(=O)[C@H](Cc2ccc(O)cc2)NC(=O)[C@@H]2CCCN2C(=O)[C@H](C)NC1=O` (HELM PEPTIDE1{A.P.Y.F.G.L}$PEPTIDE1,PEPTIDE1,1:R1-6:R2$$$V2.0), the pIC50 is 4.99 in the assay with MDA-MB-231 and 5.20 in the assay on KB [1].
In the assay on MDA-MB-231, `COc1cccc2c1C(=O)c1c(O)c3c(c(O)c1C2=O)C[C@@](O)(C(=O)CO)C[C@@H]3O[C@H]1C[C@H](N)[C@H](O)[C@H](C)O1` [DOXORUBICIN] showed a pIC50 of 7.40.
Regarding `CC(C)C[C@@H]1NC(=O)CNC(=O)[C@H](C)NC(=O)[C@H](Cc2ccc(O)cc2)NC(=O)[C@@H]2CCCN2C(=O)CNC1=O` (HELM PEPTIDE1{A.G.L.G.P.Y}$PEPTIDE1,PEPTIDE1,1:R1-6:R2$$$V2.0), the negative-log IC50 (pIC50) with MDA-MB-231 and in the assay on KB [1] was under 5.00 in each case.
As for `C[C@@H]1NC(=O)CNC(=O)[C@H](Cc2ccccc2)NC(=O)[C@H](Cc2ccc(O)cc2)NC(=O)[C@@H]2CCCN2C(=O)CNC1=O` (HELM PEPTIDE1{A.G.P.Y.F.G}$PEPTIDE1,PEPTIDE1,1:R1-6:R2$$$V2.0), the pIC50 in the assay on MDA-MB-231 and in the assay on KB [1] was under 5.00 throughout.
By CC50 is commonly meant the concentration giving 50% cytotoxicity. A high value points to lower toxicity to the cells. The term MIC denotes the smallest concentration in the dilution series that meets the test's criterion for growth inhibition. A high value points to weaker potency. With `CC(C)C[C@@H]1NC(=O)CNC(=O)[C@H](Cc2ccccc2)NC(=O)[C@H](Cc2ccc(O)cc2)NC(=O)[C@@H]2CCCN2C(=O)CNC1=O` [Cherimolacyclopeptide E] (HELM PEPTIDE1{F.G.L.G.P.Y}$PEPTIDE1,PEPTIDE1,1:R1-6:R2$$$V2.0), the values for the CC50 in assay [2] and in assay [4] were 4.96 µM and 2.76 µM, respectively. Moreover, the MIC in the assay with Pseudomonas aeruginosa, with Candida albicans and in the assay with Escherichia coli was 6 µg/mL (≈ 9.45 µM) in each case. The pIC50 with KB [3], in the assay with MDA-MB-231, in the assay with Jurkat, with MOLT-4 and in the assay with KB [1] was under 5.00 in each case.
`CC(C)C[C@@H]1NC(=O)CNC(=O)[C@H](Cc2ccccc2)NC(=O)[C@H](Cc2ccc(O)cc2)NC(=O)CNC(=O)CNC1=O` (HELM PEPTIDE1{F.G.L.G.G.Y}$PEPTIDE1,PEPTIDE1,1:R1-6:R2$$$V2.0): the pIC50 in the assay with MDA-MB-231 and in the assay on KB [1] was under 5.00 throughout.
